Results as given in PMC3447631 (Chemistry & biology, 2012).
In brackets after ≈: the same amount, converted by molar mass.

How the values were obtained:
[1] = system: endogenous insulin promoter; test: Endogenous insulin mRNA; type: cell-based, human; details: for effect of fatty acid on insulin gene expression (quantitative RT-PCR): T6PNE, 1μM tamoxifen, 48 hours; for effect on endogenous insulin expression / insulin promoter activity: T6PNE cells
How it was run: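 Q-PCR of endogenous insulin mRNA in T6PNE cells after 48 h exposure to test compound across a concentration series. For fatty acids, cells got 1μM tamoxifen plus fatty acid or DMSO vehicle for 48 hours before RNA harvest. Insulin mRNA was normalized to GAPDH or 18S rRNA; mean ± SE, n=3.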

[2] = system: modified estrogen receptor (E47MER); test: Counterscreen: prevention of E47MER translocation; type: cell-based
[3] = system: INS1 and INS2 genes; test: Insulin gene mRNA in MIN6 cells after prolonged fatty acid exposure; type: cell-based, murine; details: 0.08mM Oleate or 0.02mM Palmitate, 110 days
[4] = system: HNF4α gene expression; test: HNF4α mRNA expression in MIN6 cells; type: cell-based, murine; details: for effect of fatty acid on HNF4α gene in MIN6: 0.08mM Oleate or 0.02mM Palmitate, 110 days
[5] = system: p57Kip2 expression; test: Kip2 mRNA in T6PNE cells; type: cell-based, human
How it was run: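 Kip2 mRNA in T6PNE cells measured by Q-PCR, normalized to 18s rRNA. Treated and DMSO vehicle cells were compared by Student's t-test.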

[6] = target: T1, HNF4α DNA binding (Homo sapiens, UniProt P41235); test: HNF4α DNA binding, HNF TransAM ELISA on HepG2 nuclear extracts; type: cell-based; details: HepG2 incubated overnight with compound
T1 sequence (P41235 1-474): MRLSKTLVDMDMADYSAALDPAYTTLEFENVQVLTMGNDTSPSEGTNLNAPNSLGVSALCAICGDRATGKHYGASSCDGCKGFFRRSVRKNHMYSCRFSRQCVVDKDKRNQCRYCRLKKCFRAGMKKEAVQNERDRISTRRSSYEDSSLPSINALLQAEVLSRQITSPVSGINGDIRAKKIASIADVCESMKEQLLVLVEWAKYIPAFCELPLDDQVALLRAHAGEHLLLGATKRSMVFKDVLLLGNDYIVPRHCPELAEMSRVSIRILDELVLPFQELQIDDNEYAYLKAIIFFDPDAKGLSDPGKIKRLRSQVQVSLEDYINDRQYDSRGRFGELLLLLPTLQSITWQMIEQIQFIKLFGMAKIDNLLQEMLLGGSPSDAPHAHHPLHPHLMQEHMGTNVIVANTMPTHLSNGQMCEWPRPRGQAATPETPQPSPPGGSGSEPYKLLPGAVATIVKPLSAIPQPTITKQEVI
How it was run: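 HepG2 cells were incubated overnight with test compound. Nuclear protein extracts (5μg) were added to wells bearing an oligonucleotide with an HNF4α binding site. Bound HNF4α was detected with an anti-HNF4α antibody (ELISA). Mean ± SD, n=3 biological replicates; Student's t-test.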

[7] = target: full-length HNF4α (Rattus norvegicus, UniProt P22449); test: Direct binding by quenching of HNF4α aromatic amino acid fluorescence; details: Hill equation analysis
[8] = target: T2, HNF4α (Homo sapiens, UniProt P41235); test: DARTS assay in HepG2 cells; type: binding; details: HepG2, 20μM, 24hr, subtilisin
T2 sequence (P41235 1-474): T1 sequence (P41235 1-474)
How it was run: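 DARTS: HepG2 cells were treated with DMSO or test compound at 20μM for 24hr. Read-out is the ligand-induced change in HNF4α sensitivity to proteolysis.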

[9] = system: PPARγ; type: cell-based; details: PPRE-Luc, HeLa
How it was run: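 HeLa cells were co-transfected with a PPRE-Luc reporter, with or without a PPARγ expression vector, then treated with test compound. Read-out was luciferase activity; mean ± SE, n=3.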

[10] = system: human insulin promoter; test: Human insulin promoter-GFP transgene assay in T6PNE cells; type: cell-based; details: for effect of reported HNF4α ligands on insulin promoter activity: 48 hours, 0.5 μM or 1 μM tamoxifen
How it was run: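 T6PNE cells carry a lentiviral human insulin promoter–GFP transgene. Cells were treated for 48 hours; where stated, tamoxifen was 0.5 or 1 μM and fatty acids 0.12 mM. The green channel was imaged and percent GFP+ cells normalized to total cells per well.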

[11] = system: HNF4α gene expression; test: HNF4α mRNA expression in T6PNE cells; type: cell-based, human
[12] = system: E47 and PDX-1 binding to the human insulin promoter; test: ChIP of E47 and PDX-1 on the human insulin promoter in T6PNE cells; type: cell-based; details: 5μM, 48 hours
How it was run: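 T6PNE cells were given 1μM tamoxifen plus DMSO or 5μM test compound for 48 hours. ChIP used anti-E47 and anti-PDX-1 antibodies, followed by Q-PCR with primers for the E-box and A-box elements of the insulin promoter. Treated and vehicle binding were compared by Student's t-test.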

[13] = Solubility; type: physicochemical
[14] = system: HNF4α gene expression; test: HNF4α mRNA expression in HepG2 cells; type: cell-based; details: 48 hours
How it was run: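 HNF4α mRNA in treated HepG2 cells measured by Q-PCR and normalized to 18S rRNA. Differences in expression assessed by Student's t-test.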

[15] = system: tumor cell lines; test: Toxicity to tumor cell lines versus cultured primary cells in vitro; type: cell-based
[16] = Plasma protein binding; type: in vitro ADME; details: after 4 h
[17] = target: PPARα (Homo sapiens, UniProt Q07869); test: PPRE-luciferase reporter assay with PPARα co-transfection; type: cell-based
[18] = Hepatic microsomal stability; type: in vitro ADME; details: after 1.25 h
[19] = target: PPARδ (Homo sapiens, UniProt Q03181); test: PPRE-luciferase reporter assay with PPARδ co-transfection; type: cell-based
[20] = Plasma stability; type: in vitro ADME; details: after 3 h

Chain of full-length HNF4α (P22449 whole entry): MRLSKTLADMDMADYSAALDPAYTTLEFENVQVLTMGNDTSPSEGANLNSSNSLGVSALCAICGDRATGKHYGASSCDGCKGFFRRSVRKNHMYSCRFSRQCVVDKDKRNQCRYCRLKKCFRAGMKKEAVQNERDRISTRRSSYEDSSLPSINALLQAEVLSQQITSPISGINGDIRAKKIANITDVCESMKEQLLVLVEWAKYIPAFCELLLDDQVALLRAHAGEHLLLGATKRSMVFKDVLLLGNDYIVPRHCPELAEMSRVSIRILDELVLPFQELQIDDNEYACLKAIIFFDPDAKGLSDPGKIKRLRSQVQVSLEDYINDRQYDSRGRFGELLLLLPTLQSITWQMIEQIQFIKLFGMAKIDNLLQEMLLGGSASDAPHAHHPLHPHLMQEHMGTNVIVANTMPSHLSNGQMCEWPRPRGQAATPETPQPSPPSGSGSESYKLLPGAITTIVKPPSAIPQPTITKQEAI
Chain of PPARδ (Q03181 whole entry, species assumed): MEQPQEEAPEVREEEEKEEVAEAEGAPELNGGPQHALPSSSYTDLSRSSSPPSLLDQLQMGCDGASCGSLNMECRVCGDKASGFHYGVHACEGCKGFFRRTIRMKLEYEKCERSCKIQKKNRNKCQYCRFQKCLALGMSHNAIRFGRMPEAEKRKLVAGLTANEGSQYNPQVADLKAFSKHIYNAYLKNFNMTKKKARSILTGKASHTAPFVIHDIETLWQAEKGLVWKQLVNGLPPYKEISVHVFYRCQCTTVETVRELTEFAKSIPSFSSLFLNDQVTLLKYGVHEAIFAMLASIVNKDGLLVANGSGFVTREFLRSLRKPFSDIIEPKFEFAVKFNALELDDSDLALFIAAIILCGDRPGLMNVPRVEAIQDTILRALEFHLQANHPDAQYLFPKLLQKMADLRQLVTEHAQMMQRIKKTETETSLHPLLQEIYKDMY
Chain of PPARα (Q07869 whole entry, species assumed): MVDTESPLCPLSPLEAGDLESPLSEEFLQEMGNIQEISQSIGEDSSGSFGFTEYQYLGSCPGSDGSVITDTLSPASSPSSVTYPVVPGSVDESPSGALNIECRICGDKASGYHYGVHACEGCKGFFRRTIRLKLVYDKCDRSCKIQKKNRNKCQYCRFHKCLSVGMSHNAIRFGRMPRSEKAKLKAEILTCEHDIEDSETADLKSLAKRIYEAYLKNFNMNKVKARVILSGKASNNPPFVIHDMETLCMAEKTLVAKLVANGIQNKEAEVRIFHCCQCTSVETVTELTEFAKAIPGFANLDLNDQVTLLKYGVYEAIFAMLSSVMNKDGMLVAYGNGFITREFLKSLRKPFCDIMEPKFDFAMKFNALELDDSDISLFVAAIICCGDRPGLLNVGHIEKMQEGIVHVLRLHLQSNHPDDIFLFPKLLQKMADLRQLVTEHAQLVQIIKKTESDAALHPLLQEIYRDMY

Molecule: CCCCC/C=C\C/C=C\CCCCCCCC(=O)O [linoleic acid]
- effect of fatty acid on insulin gene expression (quantitative RT-PCR) [1]: inhibited

Molecule: O=[N+]([O-])c1ccc2nc(-c3ccco3)[nH]c2c1 [compound 5816458]
- estrogenic antagonism / tamoxifen-like activity (E47MER translocation) [2]: estrogenic antagonists

Molecule: CCCC(=O)O [butyric]
- effect of fatty acid on insulin gene expression (quantitative RT-PCR) [1]: did not have an effect

Molecule: CC(=O)O [acetic]
- effect of fatty acid on insulin gene expression (quantitative RT-PCR) [1]: did not have an effect

Molecule: CCCCCCCC/C=C\CCCCCCCC(=O)O [oleate, reference compound]
- effect on INS2 gene in MIN6 [3]: inhibited
- effect of fatty acid on HNF4α gene in MIN6 [4]: inhibited

Molecule: CCCCCS(=O)(=O)NC(=O)c1ccc2nc(C)n(Cc3ccc(Cl)cc3Cl)c2c1 [FK614, reference compound]
- effect on Kip2 expression [5]: no effect
- effect on HNF4α DNA binding [6]: inactive
- Hill coefficient of binding [7]: 0.6 ± 0.1
- effect on HNF4α protease sensitivity (DARTS) [8]: no effect
- activity as PPARγ agonist [9]: had activity as PPARγ agonists
- effect on endogenous insulin expression / insulin promoter activity [1]: no effect

Molecule: Cc1nc2ccccc2n1Cc1cc([N+](=O)[O-])ccc1O [BI6018]
- effect on HNF4α DNA binding [6]: inactive
- activity in the insulin promoter assay [10]: inactive
- effect on HNF4α protease sensitivity (DARTS) [8]: no effect

Molecule: CC(C)(CCCCCCCCCCC(C)(C)CC(=O)O)CC(=O)O [Medica-16, 3,3,14,14-tetramethylhexadecanedioic acid]
- effect of reported HNF4α ligands on insulin promoter activity [10]: none of these compounds had consistent and robust effects

Molecule: CCCCCCCCCCCCCCCC(=O)O [palmitate, reference compound]
- effect on INS2 gene in MIN6 [3]: inhibited
- effect of fatty acid on HNF4α mRNA levels in T6PNE ([11]; 48 hour treatment, with tamoxifen): significantly inhibited
- effect of fatty acid on HNF4α gene in MIN6 [4]: inhibited
- effect of fatty acid on insulin gene expression (quantitative RT-PCR) [1]: dose-dependent decrease

Molecule: 3-methyl-2-nitronaphthofuran [Compound 5]
- effect of reported HNF4α ligands on insulin promoter activity [10]: none of these compounds had consistent and robust effects

Molecule: Cc1nc2ccccc2n1S(=O)(=O)c1cc([N+](=O)[O-])ccc1Cl [BIM5078, 1-(2′-chloro-5′-nitrobenzenesulfonyl)-2-methylbenzimidazole]
- association of E47 with the distal (E2) E-box of the insulin promoter [12]: significantly decreased
- association of PDX-1 at A-boxes (A1, A3, A5) of the insulin promoter [12]: significantly decreased
- solubility at 18 h [13]: 0.17 µg/mL (≈ 0.483 µM)
- effect on Kip2 expression [5]: potently decreased
- effect on HNF4α expression in HepG2 [14]: potently repressed
- effect on HNF4α expression in T6PNE ([11]; 48 hours): potently repressed
- toxicity to tumor cell lines in vitro [15]: toxic
- effect on HNF4α DNA binding [6]: active but less potent
- Hill coefficient of binding [7]: 0.9 ± 0.3
- binding to plasma proteins, bound [16]: 98%
- estrogenic antagonism / tamoxifen-like activity (E47MER translocation) [2]: passed the counterscreen
- effect on HNF4α protease sensitivity (DARTS) [8]: induced altered HNF4α protease sensitivity
- luciferase activity with PPARα co-transfected [17]: no change in luciferase activity
- microsomal stability, remaining [18]: 32%
- PPRE activation enhanced by co-transfection with PPARγ expression vector [9]: ~4 fold
- activity as PPARγ agonist [9]: had activity as PPARγ agonists
- PPRE activation ([9]; without PPARγ expression vector): 2 fold
- luciferase activity with PPARδ co-transfected [19]: no change in luciferase activity
- plasma stability, remaining [20]: 8%
- effect on HNF4α expression in MIN6 ([4]; 5 hours): potently repressed
- IC50 ([1]; Homo sapiens, 48 h, read-out: IC50, inhibition of endogenous insulin expression): 930 nM
- effect on endogenous insulin expression / insulin promoter activity [1]: had activity
